# Compound activity (PubChem BioAssay)
# Hep lipid drop: inhibitors of hepatocyte lipid droplet formation, primary screen, imaging, high-throughput imaging, BODIPY stain. inhibition, % at 6.5 µM. AID 1656, 2009. AML12 mouse hepatocytes, oleate lipid droplets. hit rate 0.4% among 240,000;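 active means lipid droplet intensity inhibited by at least 50%, with more than 500 cells counted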
#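 Assay system: AML12 mouse liver cells | Compound: 6.5 µM single-point dosing | Schedule: Overnight exposure | Technique: Fluorescence imaging, 20x objective, two fields per well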
# TMEM16A act: TMEM16A chloride channel activators or potentiators, primary screen, cell-based, HTS; HEK293 TMEM16A/YFP-H148Q/I152L, iodide quench fluorescence; stronger effect = lower value; hit rate 0.3% among 340,000; Anoctamin-1 (Mus musculus), Q8BHY3; B-score at 10 µM; AID 623877, 2012;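 active means fluorescence-ratio B-score plate-corrected deviation score at least 3 library SD below zero, with starting fluorescence score within 5 deviations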;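 further: channel opened by trigger with iodide after compound preincubation; score built on the fluorescence ratio of max minus min over baseline; more negative score means more quench and so TMEM16A activation or potentiation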
# CHOP UPR activ: activators of apoptotic CHOP UPR arm, primary screen, cell-based, CHO-CHOP luciferase reporter, luminescence, uHTS | UPR activation; percent of tunicamycin response over DMSO baseline | activation, % at 10 µM | hit rate 0.34% among 330,000 | AID 449763, 2010;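 active means at 10 µM dose, activation of 40% or more, normalized to positive control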
#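 System: CHO CHOP reporter cells. Amount: 500 cells per well. Buffer or medium: F12 medium, 10% FBS. Compound dosing: one dose, 10 µM in 0.5% DMSO. Incubation: 6 h compound exposure at 37 °C after overnight seeding. Technique: Steady-Glo luciferase luminescence. Benchmarks: tunicamycin and DMSO controls.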
# CHOP inh: inhibitors of CHOP promoter induction, primary screen, cell-based, unfolded protein response, luciferase reporter; CHO-K1 CHOP-promoter luciferase, tunicamycin-induced, 15-18 h; inhibition, % at 10 µM; hit rate 3.8% among 220,000;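 active means compounds that reduced the stress-induced luciferase reporter signal by more than about 70% of percent inhibition, limit read from the data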
# UPR XBP1 act: activators of adaptive XBP1 UPR arm, primary screen, cell-based, CHO-XBP1 luciferase reporter, luminescence, uHTS | IRE1-XBP1 UPR activation; percent of tunicamycin response, DMSO as zero | activation, % at 20 µM | hit rate 0.33% among 330,000 | AID 463104, 2010;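 active means versus positive control, 20 µM dose yields 30% or more activation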
#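 Assay system: IRE1-XBP1 luciferase reporter CHO line. Input: 1000 cells/well. Buffer or medium: F12 with 10% serum. Doses: 20 µM, 1% DMSO. Times: overnight seeding at 37 °C, 6 h compound treatment at 37 °C. Technique: Steady-Glo luciferase glow luminescence, 10 min after reagent addition.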
# ANO1 block: TMEM16A chloride channel inhibitors, primary screen, cell-based, HTS. Anoctamin-1 (Mus musculus), Q8BHY3. HEK293 TMEM16A/YFP iodide influx fluorescence, ionomycin. normalized B-score (activity score, 25-100; higher = stronger inhibition) at 10 µM. hit rate 1.2% among 310,000. AID 588511, 2011;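 active means ratio plate-corrected score three or more library SD toward inhibition, starting fluorescence score within five deviations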;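 further: score derived from kinetic fluorescence span divided by baseline fluorescence per well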
# A number is an active result; – = inactive; · = not tested or not shown. This is a sample that favours compounds with a hit; in the whole collection about 4.2% have one here.
SMILES,Hep lipid drop,TMEM16A act,CHOP UPR activ,CHOP inh,UPR XBP1 act,ANO1 block
NC(CP(=O)(O)O)C(=O)O (stereo unspecified),·,·,·,–,·,·
COc1ccc(CNCCc2c[nH]c3ccccc23)c(OC)c1OC,–,–,–,·,–,–
CCOc1cc(CNCCc2c[nH]c3ccccc23)cc(Cl)c1OC,–,–,–,89,–,–
Cc1cc(/C=C2\C(=O)NC(=O)N(c3ccc(Cl)cc3)C2=O)c(C)n1-c1sc2c(c1C#N)CCCC2,–,–,–,–,–,–
CCCCCCn1c(=O)c(C(=O)Nc2nnc(C)s2)c(O)c2ccccc21,–,·,–,–,–,–
CCN1C(=O)/C(=C/c2ccc3c(c2)CCN3CCCCl)C(=O)NC1=S,–,–,·,90,·,–
COC(=O)C1=C(c2ccc(S(C)(=O)=O)cc2)C[C@@H]2CC[C@H]1N2C(=O)NCCS(C)=O (stereo partly specified),·,–,–,·,–,–
O=C(Cc1ccc(Cl)c(Cl)c1)N1CCCCC1CN1CCCC1 (stereo unspecified),·,·,·,–,·,·
Fc1cccc(C2NCCc3[nH]cnc32)c1 (stereo unspecified),–,–,–,–,–,–
CCCCCn1c(=O)c(C(=O)Nc2cc(C)ccn2)c(O)c2ccccc21,–,–,–,·,–,–
CCCCNC(=O)c1c(N)n(CCCOC)c2nc3ccccc3nc12,–,–,–,93,–,–
CC1(C)CSC(=NCc2ccccc2)N1,–,-6.4,–,–,–,–
CC[C@H](C)/C=C(C)/C=C/C1=CC2=C(Cl)C(=O)[C@@](C)(OC(C)=O)C(=O)C2=CO1,·,–,–,·,–,–
CC(=O)OCC1=C(C(=O)[O-])N2C(=O)[C@@H](NC(=O)CCC[C@@H](N)C(=O)[O-])[C@H]2SC1.[Zn+2],·,·,·,–,·,·
CCCCCn1c(=O)c(C(=O)Nc2ccccc2S(N)(=O)=O)c(O)c2ccccc21,–,–,–,82,–,–
CCCNC(=O)c1c(N)n(Cc2ccc3c(c2)OCO3)c2nc3ccccc3nc12,–,–,–,75,–,–
NCC(CP(=O)(O)O)c1ccc(Cl)cc1 (stereo unspecified),·,·,·,–,·,·
CN[C@@H](C)[C@H](O)c1ccccc1,·,·,·,–,·,·
CCCCCn1c(=O)c(C(=O)Nc2nc(CC(=O)OCC)cs2)c(O)c2ccccc21,–,–,–,92,–,–
Cc1sc(-n2c(C)cc(C=C3C(=O)NC(=O)NC3=O)c2C)c(C#N)c1C,–,·,–,80,–,–
Cc1ccsc1/C=C1\C(=O)NC(=S)N(C)C1=O,–,–,176,·,–,–
CCCCCn1c(=O)c(C(=O)Nc2cnccn2)c(O)c2ccccc21,–,-6.5,–,104,–,–
C/C(CC(c1ccccc1)c1c(O)c2ccccc2oc1=O)=N\Nc1ccc([N+](=O)[O-])cc1[N+](=O)[O-] (stereo unspecified),–,–,–,–,–,25
CCCCn1c(O)c(C(C)=Nc2ccc(OCC)cc2)c(=O)[nH]c1=O,·,–,–,95,–,–
CC(C)CNC(=O)c1c(N)n(Cc2ccc3c(c2)OCO3)c2nc3ccccc3nc12,–,–,–,85,–,–
CC(C)CCn1c(N)c(C(=O)NCc2cccs2)c2nc3ccccc3nc21,·,–,–,96,–,–
CCCCn1c(=O)c(C(=O)Nc2ccccc2S(N)(=O)=O)c(O)c2ccccc21,·,–,–,77,–,–
CCC(C)/C=C(C)/C=C/C1=CC2=C(Cl)C(=O)C(C)(OC(C)=O)C(=O)C2=CO1 (stereo unspecified),–,–,–,–,–,100
CCCCn1c(O)c(C(C)=Nc2cccc(C(=O)O)c2)c(=O)[nH]c1=O,–,–,–,–,–,–
O=C1CC[C@@]2(O)C3Cc4ccc(O)c5c4C2(CCN3CC2CC2)[C@H]1O5 (stereo partly specified),·,·,·,–,·,·
